Rows were chosen to be rich in hits. Some 4.1% of all compounds tested hit in one or more screens of this group.
APP 5'UTR act = activates APP 5'UTR luciferase reporter. activation, % at 2 µM. 190,000 tested, 1% active. SH-SY5Y APP 5'UTR luciferase reporter, luminescence; zero percent = DMSO vehicle wells;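 active means activation above a set limit, based on mean plus 3 SD of controls, cut at about 140% in these data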
FLuc stim CS = firefly luciferase counter-screen for stimulation assays; AID 1027; 200,000 tested, under 10 active; activation factor at 10 µM; P08659; ATPlite luciferase biochemical, luminescence, 10 min; 0 = ATP-free wells, 1 = DMSO control;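 active means luciferase activation factor, scaled between plate controls, of at least 2 with compound at 10 µM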
Target sequence (P08659 whole entry, looked up): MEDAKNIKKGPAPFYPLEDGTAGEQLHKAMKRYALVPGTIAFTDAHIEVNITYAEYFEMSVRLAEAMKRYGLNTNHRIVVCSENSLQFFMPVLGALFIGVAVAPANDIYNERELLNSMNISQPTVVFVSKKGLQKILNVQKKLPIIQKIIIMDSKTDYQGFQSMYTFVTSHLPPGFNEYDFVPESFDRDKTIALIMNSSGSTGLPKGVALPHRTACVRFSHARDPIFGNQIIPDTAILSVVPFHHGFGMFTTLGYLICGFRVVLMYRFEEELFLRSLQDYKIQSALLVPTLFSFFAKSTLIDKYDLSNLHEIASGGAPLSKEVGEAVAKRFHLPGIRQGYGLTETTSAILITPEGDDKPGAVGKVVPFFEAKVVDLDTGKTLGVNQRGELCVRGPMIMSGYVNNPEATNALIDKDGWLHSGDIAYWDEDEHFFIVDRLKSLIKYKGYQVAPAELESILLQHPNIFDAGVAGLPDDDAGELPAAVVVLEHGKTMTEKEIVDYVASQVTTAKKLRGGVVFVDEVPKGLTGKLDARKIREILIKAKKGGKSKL
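Assay system – cell-free luciferase reagent · Medium – PBS-based ATP solution · Dosing – test compounds dosed from 2 mM stocks in 100% DMSO · Timing – 10 min, room temperature · Technique – light output (luminescence) · Measure – luminescence gain marking luciferase activators · Controls – No-ATP low control, compound-free enzyme-plus-ATP high control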
STAT1 act = increases IFN-gamma driven STAT1 reporter signal; NIH 3T3 STAT1-luciferase reporter, luminescence; 100% = IFN-gamma alone, no compound; activation (% of control), % at 5.5 µM; 200,000 tested, 2.6% active;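 active means activation above the screen-wide mean activation plus 3 SD, cut at about 130% in these data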;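 further: raw ratio to IFN-gamma control signal so 100% means no change and 0% no light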
FLuc inhib CS = inhibits firefly luciferase, flagging false hits in luciferase inhibition screens; inhibition, % at 10 µM; P08659; ATPLite firefly luciferase biochemical luminescence, 10 min; 200,000 tested, 1.5% active;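 active means inhibition above about 50% when tested at 10 µM, limit read from the data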
NF-kB expr up = NF-kB expression increase, human neuronal cells; NF-kB reporter expression; stronger effect = higher value; fold change at 12.5 µM; 190,000 tested, 1.6% active; in the data active means fold change above about 3.3
* hit, by the source's call; nt = no result shown.

SMILES	APP 5'UTR act	FLuc stim CS	STAT1 act	FLuc inhib CS	NF-kB expr up
CN=c1scc(-c2ccccc2Br)n1/N=C/c1ccc[nH]1	174.2*	0.5	84.2	53.5*	1.18
COc1cc(OC)cc(-c2ncc3ccccn23)c1	-1.5	0.8	100.7	19.4	1.34
COc1ccc(CN=C2NN=C(c3ccc(Cl)cc3)CS2)cc1	7.6	0.9	143.7*	5.9	2.83
CC(C)N=C1NN=C(c2ccc(Cl)c(Cl)c2)CS1	171.7*	0.4	135.5*	63.6*	8.58*
Cc1nc2ccccc2c2nc3ccccc3n12	9.9	1	114.5	3.1	0.78
COc1ccc(C2CC(=O)c3ccccc3O2)cc1 (stereo not drawn)	58.5	1	113.2	-0.7	3.77*
CC1CCCCN1C(=O)c1cc(-c2ccc(Cl)c(Cl)c2)on1 (stereo not drawn)	68.5	1	132.7*	-1.2	2.12
O=C(Nc1ccc(N2CCCC2)cc1)c1ccccc1F	136.9*	0.3	148.9*	71.1*	1.87
CC(C)(C)c1cc(C(=O)N2CCN(c3ncccn3)CC2)ccn1	3.8	1.1	95.8	-6.0	4.79*
CC(=O)N(c1ccccc1)c1nnc(-c2cnc(C)cn2)s1	136.9*	0.9	127.4	7.7	3.48*
COc1cccc(NC(=O)c2cccc(OC)c2OC)c1	57.1	0.7	136.1*	26.9	2.66
COC(=O)c1ccc(CSc2nc3ccccc3o2)cc1	126.2	0.7	91.5	26.2	3.83*
O=C(CSc1nccn1-c1ncc(C(F)(F)F)cc1Cl)c1ccc(Cl)cc1	-12.2	1	132.6*	-0.7	0.67
Cc1ccc(C(=O)Nc2ccc(N3CCCC3)cc2)cc1	108.6	0.8	139.9*	16.0	1.02
COc1ccc(-c2cc(-c3cc(OC)ccc3O)[nH]n2)cc1	97.7	0.8	113.9	17.3	2.78
Cc1ccc(S(=O)(=O)N2CCOCC2)cc1NC(=O)COC(=O)CNC(=O)c1ccc(Oc2ccccc2)cc1	16.1	0.3	100.0	73.0*	0.91
CCSc1nc2ccc(C)cc2cc1C#N	23.0	1.1	105.1	-5.0	1.38
CCCc1cc(=O)n2[nH]c(-c3ccc(Br)cc3)cc2n1	58.3	0.9	143.8*	9.5	2.07
O=c1c2c3c(sc2nc2n1CCCCC2)CCCC3	69.6	0.9	142.6*	7.5	4.1*
c1ccc(CSc2nnc(-c3cccnc3)o2)cc1	32.5	1	120.8	2.1	1.48
Cc1ccc2oc(-c3cccc(NC(=O)Cc4cccs4)c3)nc2c1	-4.5	1	119.6	4.8	1.14
COC(=O)c1ccc(Oc2nc(C)cc(Oc3ccccc3)n2)cc1	-2.3	1.1	98.2	-5.8	1.03
Cc1ccc(NC(=O)N2CCC(c3ccccc3)C2)cc1C (stereo not drawn)	142.7*	0.5	150.5*	48.8	5.73*
CCc1ccc(NC(=O)/C(C#N)=C/c2cc3ccc(C)cc3nc2N2CCOCC2)cc1	-22.0	1.1	98.9	-7.3	1.2
C(=N\Nc1nc2ccccc2s1)/c1cccs1	212.2*	0.5	145.7*	48.2	7.07*
SMILES	APP 5'UTR act	FLuc stim CS	STAT1 act	FLuc inhib CS	NF-kB expr up
Cc1ccc(NS(=O)(=O)c2cc(C(=O)O)ccc2Cl)c(C)c1	-8.9	1	106.0	4.7	0.88
Cc1cccc(S(=O)(=O)Nc2ccc(-c3nc4ccc(C)cc4s3)cc2)c1	163.1*	0.8	147.2*	19.5	2.14
Cc1ccsc1CN1CC(=O)N(c2c(C)cccc2C)C1=S	-6.2	1.1	96.3	-6.1	0.99
OCCCn1c(-c2ccccc2)csc1=Nc1ccccc1	6.5	1	95.6	-3.9	1.05
CCOc1ccc(C(=O)Nc2cccc(C(=O)O)c2)cc1Cl	75.7	0.2	33.6	79.1*	6.25*
CCOC(=O)Nc1nc(-c2ccccc2)c(C(=O)c2ccc(Cl)cc2)s1	-94.1	1	107.5	-3.6	3.87*
FC(F)(F)c1cc(Cl)c2nnc(-c3cccnc3)n2c1	-10.4	1	99.6	-3.9	1.2
CC(=O)N(C)c1ccc(N=Nc2c(C)[nH]n(C(N)=S)c2=O)cc1	139.3*	0.5	147.8*	49.0	4.54*
CCOC(=O)N1CCN(C(=O)CSc2nnc(-c3ccc(C)c(C)c3)o2)CC1	-3.0	0.9	96.4	7.6	0.94
CNC(=O)COC(=O)c1ccc(Cl)c(S(=O)(=O)N2CCCC2)c1	11.3	1	102.5	-0.5	1.23
COc1cc2c(cc1OC)C(COc1ccccc1OC)N(C(=O)c1ccco1)CC2 (stereo not drawn)	-7.6	1	95.8	-0.4	0.9
O=C(Nc1ccc(N2CCCCC2)cc1)c1ccccc1	164.0*	0.1	95.2	87.8*	5.7*
Cc1cnc(C(=O)Nc2ccc(N3CCCCC3)cc2)cn1	141.6*	0.5	135.1*	54.8*	2.82
COc1ccc2cc(CCNC(=O)CC(C)(C)C)c(=O)[nH]c2c1	-20.5	1.1	100.6	-8.2	1.25
O=C(Nc1cccc(-c2nc3ccccc3c(=O)o2)c1)c1ccccc1	17.3	1	93.9	-3.4	1.01
O=c1ncn(-c2ccc(F)cc2)c2ncccc12	0.9	1.1	95.2	-7.9	1.07
CCOc1cccc2cc(-c3csc(NC(=O)CCC(=O)N4CCC(C)CC4)n3)c(=O)oc12	-5.2	1	98.4	-4.5	1.09
CS(=O)(=O)N1N=C(c2ccccc2)CC1c1ccc2c(c1)OCO2 (stereo not drawn)	-0.3	1	137.0*	3.1	1.98
COc1ccc(NC(=O)c2ccc3c(c2)OCO3)cc1[N+](=O)[O-]	37.1	0.7	139.1*	26.1	1.25
COc1ccc(C(=O)/C=C/Nc2cccc(O)c2)cc1	194.7*	0	108.4	95.2*	13.5*
Cc1ccc(Nc2cc(C)nc(NCc3ccccc3)n2)cc1	nt	1	85.2	1.6	0.76
COc1ccc(/C=C2/CCc3ccccc3C2=O)cc1OC	100.8	0.7	97.9	33.2	3.43*
Cc1ccc(OCCSc2ncccn2)c(C)c1	167.8*	0.6	135.5*	36.5	5.46*
COc1ccc(-c2cc3nc(-c4ccccc4)cc(N4CCC(O)CC4)n3n2)cc1	3.0	1	102.2	-2.4	0.51
COc1cccc(-n2ccnc2SCC(=O)Nc2ccccc2F)c1	4.2	1	107.4	-4.2	0.82
SMILES	APP 5'UTR act	FLuc stim CS	STAT1 act	FLuc inhib CS	NF-kB expr up
c1ccc2ncc(-n3cnnn3)cc2c1	-14.2	1	105.7	-2.9	0.75
COc1ccc(C2C(=O)c3ccccc3C2=O)cc1	40.9	0.1	102.2	90.0*	2.25
COc1ccc2c(c1)CC/C(=C/c1ccco1)C2=O	181.2*	0.2	132.7*	81.1*	8.13*
Cc1cc(NC(=O)c2ccc(Cl)cc2)c(C)cc1O	21.4	0.5	115.3	53.0*	1.32
CCOC(=O)C1(Cc2cccc(OC)c2)CCCN(C(=O)c2cc(C)[nH]n2)C1 (stereo not drawn)	34.4	1	140.5*	-2.2	2.55
Cc1ccc(CC2CC(=O)N(Cc3ccco3)C2=O)cc1 (stereo not drawn)	105.8	1.1	142.2*	-7.3	4.3*
COc1ccc(CNC(=O)COC(=O)c2c[nH]c(=O)[nH]c2=O)cc1OC	2.6	1	101.2	-4.9	1.09
